Measured values pooled from the literature.
Compare with care: the assays were run in different laboratories.
Target: cGMP-dependent protein kinase 2 (PRKG2, Homo sapiens, UniProt Q13237)
Sequence (Q13237 1-762, as in one of the studies): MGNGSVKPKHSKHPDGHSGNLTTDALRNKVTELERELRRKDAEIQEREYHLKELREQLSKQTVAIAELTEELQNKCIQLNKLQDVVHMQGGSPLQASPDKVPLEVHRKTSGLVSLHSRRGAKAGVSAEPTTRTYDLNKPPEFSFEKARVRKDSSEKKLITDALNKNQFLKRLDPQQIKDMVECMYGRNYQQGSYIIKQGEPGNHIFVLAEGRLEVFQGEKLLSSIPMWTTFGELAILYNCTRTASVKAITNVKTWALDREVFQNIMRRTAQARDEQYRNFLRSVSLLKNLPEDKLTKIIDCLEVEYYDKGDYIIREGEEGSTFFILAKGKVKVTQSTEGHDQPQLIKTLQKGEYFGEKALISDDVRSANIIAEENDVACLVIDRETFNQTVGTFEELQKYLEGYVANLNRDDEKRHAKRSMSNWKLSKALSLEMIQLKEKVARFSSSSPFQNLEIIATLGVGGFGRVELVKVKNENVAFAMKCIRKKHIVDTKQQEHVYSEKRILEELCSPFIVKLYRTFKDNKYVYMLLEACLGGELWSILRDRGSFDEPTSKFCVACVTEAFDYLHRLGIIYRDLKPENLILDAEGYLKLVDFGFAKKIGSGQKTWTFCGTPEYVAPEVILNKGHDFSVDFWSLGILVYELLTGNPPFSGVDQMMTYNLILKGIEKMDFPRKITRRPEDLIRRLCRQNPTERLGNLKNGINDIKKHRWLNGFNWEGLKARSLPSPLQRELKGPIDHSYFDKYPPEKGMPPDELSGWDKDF

The activity vs control of `Cc1ccc(C(=O)NCc2ccsc2)cc1C#Cc1cn(C(C)C)c2ncnc(N)c12` is reported as 112% (enzyme activity, inhibitor; 1 µM).
`Cn1cnc(Br)c1C1=CN(c2ncnc3[nH]cnc23)CCS1` has an inhibition of 43.1% (enzyme activity, inhibitor, radiometric; 50 nM).
The remaining binding of `COc1cccc(CNC(=O)c2nc3scc(COCc4ccc(C(=O)O)cc4)c3c(=O)[nH]2)c1` is reported as 100% (cell-free assay, competition with immobilised ligand; 1 µM).
`O=C(Nc1cnn(-c2csc(C(=O)NC3COC3)c2)c1)Nc1ccccc1Cl` gave a remaining activity of 101% (enzyme activity, inhibitor; 5 µM).
With `Cc1cc(-n2nc(Cc3cc(F)cc(C(F)(F)F)c3)nc2C)ccc1C(N)=O` the remaining binding was 86% (cell-free assay, competition with immobilised ligand; 1 µM).
For `COc1cc2ncnc(Nc3ccc(Oc4ccccc4)c(C)c3C)c2cc1OC`, the inhibition was 2% (enzyme activity, inhibitor; 1 µM).
The remaining activity of `CC(C)(C)c1nc2c(s1)c1nc(N)ncc1c1ccc(NS(=O)(=O)c3c(F)cccc3F)c(F)c12` is reported as 102% (enzyme activity, inhibitor, radiometric; 1 µM).
The remaining signal of `Cc1ccc(NC(=O)c2ccc(CN3CCN(C)CC3)cc2)cc1Nc1nc(-c2cccnc2)cs1` is reported as 95.4% (cell-free assay; 0.5 µM).
`Cn1cncc1C1=CN(c2ncnc3[nH]cnc23)CCS1` gave an inhibition of 99.4% (enzyme activity, inhibitor, radiometric; 2 µM).
`N#CC1(c2ccccn2)CCN(Cc2cc(C(=O)N3CCCC3)c(=O)n3ccccc23)CC1` has a remaining binding of 100% (cell-free assay, competition with immobilised ligand; 1 µM).
For `C[C@H]1CCN(c2nccc(-c3cnn4ncccc34)n2)C1`, the remaining binding was 80% (binding; 1 µM).
With `CN(C)C1CCN(CC#Cc2nn(C3CCCC3)c3nc(NCc4ccccc4)ncc23)C1` (stereo not drawn) the inhibition was 6% (enzyme activity, inhibitor, FRET; 1 µM).
`C[C@H](c1cccc(C#N)c1)n1cc(Cl)cc(C(N)=O)c1=N` has a remaining binding of 97% (cell-free assay, competition with immobilised ligand; 1 µM).
With `N#CCCc1ccc2c(c1)-c1[nH]c3ccc([N+](=O)[O-])cc3c1CC(=O)N2` the remaining signal was 93.9% (cell-free assay; 0.5 µM).
With `CO[C@H]1CC[C@H](CNc2ccc(S(=O)(=O)NC(=O)c3ccc(N4CCN(CC5=C(c6ccc(Cl)cc6)CC(C)(C)CC5)CC4)cc3Oc3cnc4[nH]ccc4c3)cc2[N+](=O)[O-])CC1` the remaining binding was 90% (cell-free assay, competition with immobilised ligand; 1 µM).
`CC(C)(O)[C@H]1CC[C@H](Nc2ccc3ncc(-c4cccc(C(F)(F)F)c4)n3n2)CC1` gave a remaining activity of 93.7% (enzyme activity, inhibitor; 1 µM).
`O=C(NCCCC1CCCCC1)c1ccc(CNC(=O)c2cnn(-c3ccccc3)c2C(F)(F)F)cc1` has a remaining binding of 89% (cell-free assay, competition with immobilised ligand; 0.1 µM).
With `O=C1NC(=O)c2cc(Nc3ccc(F)cc3)c(Nc3ccc(F)cc3)cc21` the remaining signal was 83.3% (cell-free assay; 0.5 µM).
